From ChEMBL document CHEMBL1127674, “Enhanced brain delivery of an anti-HIV nucleoside 2'-F-ara-ddI by xanthine oxidase mediated biotransformation” (J Med Chem, 1994) come the findings set out here.

Molecules are shown by their SMILES.

The subject of data set [1] is Mus musculus. The data set is described as follows: Bioavailability in mouse brain after intravenous administration of 105.1 mg/kg of dose. Conditions: in vivo. It is filed as ADME, organism-based.
Data set [2] concerns Mus musculus. As to the kind of experiment: Bioavailability in mouse brain after oral administration of 100 mg/kg of dose. It is filed as ADME, organism-based. Conditions: in vivo. Summed up: (§1)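 Single-dose pharmacokinetics in female NIH-Swiss mice given the compound in saline, either intragastrically or iv via tail vein over 30 s. Three mice sampled per time point. Serum or brain homogenate assayed by HPLC-UV at 260 nm. AUC calculated by Lagrange polynomial integration. Bioavailability taken as the ratio of oral to iv AUC.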

The subject of data set [3] is Mus musculus. As to the kind of experiment: Bioavailability in mouse serum after intravenous administration of 105.1 mg/kg of dose. It is filed as ADME, organism-based. Conditions: in vivo.
Data set [4] deals with Mus musculus. The data set is described as follows: Bioavailability in mouse serum after oral administration of 100 mg/kg of dose. Format: ADME, organism-based. Conditions: in vivo.
Data set [5] concerns Mus musculus. The data set is described as follows: Apparent clearance in mice after intravenous administration of 105.1 mg/kg of dose. Format: ADME, organism-based. Also on record: dose 105.1 mg/kg, route intravenous. Conditions: in vivo.
Data set [6] concerns Mus musculus. As to the kind of experiment: Apparent clearance in mice after oral administration of 100 mg/kg of dose. Format: ADME, organism-based. Also on record: dose 100 mg/kg, route oral. Conditions: in vivo. A digest of the protocol: (§2)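 Female NIH-Swiss mice, 24–28 g. Compounds dissolved in physiological saline at 15 mg/mL and given once, either intragastrically or iv via tail vein over 30 s, at 100 or 106.8 mg/kg (equimolar). Three mice per time point, killed by heart puncture under ether. Serum and brain stored at -20 °C. Brain homogenized 1:1 (g:mL) in isotonic phosphate buffer, pH 7.4. Analysis by reversed-phase HPLC with UV at 260 nm and an internal standard. Noncompartmental pharmacokinetics, AUC by Lagrange polynomial integration.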

A short description of data set [7]: Bioavailability after oral administration of 100 mg/kg of dose in mouse. Conditions: in vivo. It is filed as ADME, organism-based. Summed up:
as §1

Data set [8] in a line: Apparent volume of distribution in mice after intravenous administration of 105.1 mg/kg of dose. It is filed as ADME, organism-based. Details: dose 105.1 mg/kg, route intravenous. Conditions: mouse, in vivo, read-out: Vss.
Data set [9] deals with Mus musculus. The data set is described as follows: Apparent volume of distribution in mice after oral administration of 100 mg/kg of dose. Format: ADME, organism-based. Also on record: dose 100 mg/kg, route oral. Conditions: in vivo. Summed up: as §2
Data set [10] can be described thus: Half-life in mouse brain after oral administration of 100 mg/kg of dose. Also on record: dose 100 mg/kg, route oral. Format: ADME, organism-based. Summed up:
as §2

The nature of data set [11]: Half-life in mouse serum after oral administration of 100 mg/kg of dose. It is filed as ADME, organism-based. Also on record: dose 100 mg/kg, route oral. Summed up: as §2
Data set [12] can be described thus: Half-life in mouse serum after intravenous administration of 100 mg/kg of dose.
The nature of data set [13]: Half-life in mouse brain after intravenous administration of 100 mg/kg of dose.
Data set [14] deals with Mus musculus. The data set is described as follows: Bioavailability in mouse brain after intravenous administration of equimolar doses of ( 2'F-ara-ddI + 2'F-ara-ddP). Format: ADME, organism-based. To be noted: in vivo.
For data set [15], the system named is Mus musculus. As to the kind of experiment: Bioavailability in mouse brain after oral administration of equimolar doses of ( 2'F-ara-ddI + 2'F-ara-ddP). It is filed as ADME, organism-based. To be noted: in vivo. Summed up: as §1
Data set [16] relates to Mus musculus. The data set is described as follows: Bioavailability in mouse serum after intravenous administration of equimolar doses of ( 2'F-ara-ddI + 2'F-ara-ddP). Conditions: in vivo. It is filed as ADME, organism-based.
For data set [17], the system named is Mus musculus. The data set is described as follows: Bioavailability in mouse serum after oral administration of equimolar doses of ( 2'F-ara-ddI + 2'F-ara-ddP). Format: ADME, organism-based. To be noted: in vivo.
The nature of data set [18]: Evaluated for the maximum serum concentration administered at 1 hour in mice. Format: ADME, organism-based. Conditions: mouse. A digest of the protocol: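 Serum drug level in female NIH-Swiss mice after a single intragastric dose in saline, 100 mg/kg for the prodrug or an equimolar dose for the parent. Blood drawn by heart puncture under ether, three mice per time point. Serum analyzed by reversed-phase HPLC with UV at 260 nm; detection limit 50–100 ng/mL. Peak concentration read from the concentration–time profile and given as mean ± SD.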

What is called bioavailability is the share of a dose that reaches the circulation, judged against a reference dose that is usually intravenous. The term half-life denotes the time needed for the level to fall by half in the phase considered. Read a low half-life as fast loss. As for `OCC1CC(F)C(n2cnc3cncnc32)O1` (configuration not stated), the AUC in [1] came to 120 uM L; in [2], 32.3 uM L; in data set [3], 252 uM L; in data set [4], 153 uM L. In addition, the CI in data set [5] turned out to be 29.3 mL/min/kg; in data set [6] it was 48.3 mL/min/kg. In data set [7], this compound yielded a bioavailability of 60.7%. The Vd in [8] was 1.12 L/kg. In addition, the Vss in data set [9] turned out to be 2.32 L/kg. The half-life was 39 min in [10], 47.4 min in data set [11], 24 min in data set [12] and 25.2 min in [13].

One may read the Cmax as the highest concentration seen after dosing. For `OCC1CC(F)C(n2cnc3c(O)ncnc32)O1` (configuration not stated), the AUC in data set [14] is recorded as 48 uM L; in data set [15] it was 47.9 uM L; in data set [16], 132 uM L; in data set [4] it was 154 uM L; in data set [17] it was 134 uM L. In addition, the CI in data set [6] came out at 48 mL/min/kg. The compound further yielded a maximum concentration (Cmax) in [18] of 48.1 µM. Further, the Vss in data set [9] came out at 14.5 L/kg. Besides, in [11], the half-life was 257 min.
